Calls of active or inactive are those of the source. No cut-off for these calls is given here.
Legend:
A549 = test: Cytotoxicity against human A549 cells assessed as reduction in cell viability incubated for 72 hrs by alamar blue assay; assay type: functional, cell-based; settings: A549, 72 h
Outline: (§1)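 Adherent cells were seeded at 1500 cells/well in 384-well plates and allowed 2–3 h to attach. Compounds in DMSO, diluted in media over 31.6 nM–200 μM, were tested in triplicate for 72 h continuous exposure at 37 °C, 5% CO2. Alamar Blue was added for the final 3 h and fluorescence read (ex 560/em 590 nm). IC50 was fitted from ≥3 independent experiments.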

U-937 [1] = test: Cytotoxicity against human U937 cells assessed as reduction in cell viability incubated for 72 hrs by alamar blue assay; assay type: functional, cell-based; settings: U-937, 72 h
Outline: (§2)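 Suspension cells (2200/well, 384-well) were added directly onto compound in media with no attachment period. Compounds spanned 31.6 nM–200 μM in triplicate, with 72 h exposure at 37 °C, 5% CO2. Alamar Blue was added for the last 3 h and fluorescence read (ex 560/em 590 nm). IC50 came from ≥3 independent experiments.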

MIA PaCa-2 [2] = test: Cytotoxicity against human MIAPaCa2 cells assessed as reduction in cell viability incubated for 72 hrs by alamar blue assay; assay type: functional, cell-based; settings: MIA PaCa-2, 72 h; outline: as §1
HCT-116 [3] = test: Cytotoxicity against human HCT116 cells assessed as reduction in cell viability incubated for 72 hrs by alamar blue assay; assay type: functional, cell-based; settings: HCT-116, 72 h; outline: as §1
REH = test: Cytotoxicity against human REH cells assessed as reduction in cell viability incubated for 72 hrs by alamar blue assay; assay type: functional, cell-based; outline: as §2
U-937 [4] = test: Cytotoxicity against human U937 cells assessed as reduction in cell viability incubated for 72 hrs in presence of 6TP by alamar blue assay; assay type: functional
Outline: (§3)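 Combination assay in 96-well plates with 100 μL final volume and 1% DMSO. Two test-compound concentrations were crossed with five 6TP concentrations, then cells were added (4000/well adherent, 7000/well suspension). Plates ran 72 h at 37 °C, 5% CO2, with Alamar Blue viability read-out and ≥3 independent experiments. Combination index was calculated by the Chou–Talalay method.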

HeLa [5] = test: Cytotoxicity against human HeLa cells assessed as reduction in cell viability incubated for 72 hrs in presence of doxorubicin by alamar blue assay; assay type: functional
Outline: (§4)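 Same combination format as the 6TP study, with the cytotoxic partner (doxorubicin, etoposide or paclitaxel) combined with test compound. Cells were at 4000/well (adherent) in 100 μL, 1% DMSO, for 72 h at 37 °C, 5% CO2, with Alamar Blue viability read-out. Combination index was derived by the Chou–Talalay protocol and reported as a median.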

HeLa [6] = test: Cytotoxicity against human HeLa cells assessed as reduction in cell viability incubated for 72 hrs by alamar blue assay; assay type: functional, cell-based; outline: as §1
MIA PaCa-2 [7] = test: Cytotoxicity against human MIAPaCa2 cells assessed as cell viability at 5 uM incubated for 72 hrs in presence of 100 uM 6TP by alamar blue assay (reference value: 30.7 %); assay type: functional; outline: as §3
MIA PaCa-2 [8] = test: Cytotoxicity against human MIAPaCa2 cells assessed as cell viability at 2.5 uM incubated for 72 hrs in presence of 25 uM 6TP by alamar blue assay (reference value: 6.4 %); assay type: functional; outline: as §3
MIA PaCa-2 [9] = test: Cytotoxicity against human MIAPaCa2 cells assessed as cell viability at 2.5 uM incubated for 72 hrs in presence of 10 uM 6TP by alamar blue assay (reference value: 6.9 %); assay type: functional; outline: as §3
MIA PaCa-2 [10] = test: Cytotoxicity against human MIAPaCa2 cells assessed as cell viability at 5 uM incubated for 72 hrs by alamar blue assay (reference value: 0 %); assay type: functional; settings: MIA PaCa-2, 72 h, read-out: Activity; outline: as §3
MIA PaCa-2 [11] = test: Cytotoxicity against human MIAPaCa2 cells assessed as cell viability at 5 uM incubated for 72 hrs in presence of 25 uM 6TP by alamar blue assay (reference value: 6.4 %); assay type: functional; outline: as §3
MIA PaCa-2 [12] = test: Cytotoxicity against human MIAPaCa2 cells assessed as cell viability at 2.5 uM incubated for 72 hrs by alamar blue assay (reference value: 0 %); assay type: functional; settings: MIA PaCa-2, 72 h, read-out: Activity; outline: as §3
MIA PaCa-2 [13] = test: Cytotoxicity against human MIAPaCa2 cells assessed as combinational index at 2.5 uM incubated for 72 hrs in presence of 50 uM 6TP by alamar blue assay; assay type: functional; outline: as §3
MIA PaCa-2 [14] = test: Cytotoxicity against human MIAPaCa2 cells assessed as combinational index at 2.5 uM incubated for 72 hrs in presence of 200 uM 6TP by alamar blue assay; assay type: functional; outline: as §3
MIA PaCa-2 [15] = test: Cytotoxicity against human MIAPaCa2 cells assessed as combinational index at 5 uM incubated for 72 hrs in presence of 200 uM 6TP by alamar blue assay; assay type: functional; outline: as §3
MIA PaCa-2 [16] = test: Cytotoxicity against human MIAPaCa2 cells assessed as cell viability at 5 uM incubated for 72 hrs in presence of 10 uM 6TP by alamar blue assay (reference value: 6.9 %); assay type: functional; outline: as §3
MIA PaCa-2 [17] = test: Cytotoxicity against human MIAPaCa2 cells assessed as combinational index at 2.5 uM incubated for 72 hrs in presence of 100 uM 6TP by alamar blue assay; assay type: functional; outline: as §3
MIA PaCa-2 [18] = test: Cytotoxicity against human MIAPaCa2 cells assessed as combinational index at 5 uM incubated for 72 hrs in presence of 50 uM 6TP by alamar blue assay; assay type: functional; outline: as §3
MIA PaCa-2 [19] = test: Cytotoxicity against human MIAPaCa2 cells assessed as combinational index at 5 uM incubated for 72 hrs in presence of 25 uM 6TP by alamar blue assay; assay type: functional; outline: as §3
MIA PaCa-2 [20] = test: Cytotoxicity against human MIAPaCa2 cells assessed as cell viability at 2.5 uM incubated for 72 hrs in presence of 50 uM 6TP by alamar blue assay (reference value: 13.8 %); assay type: functional; outline: as §3
MIA PaCa-2 [21] = test: Cytotoxicity against human MIAPaCa2 cells assessed as cell viability at 5 uM incubated for 72 hrs in presence of 50 uM 6TP by alamar blue assay (reference value: 13.8 %); assay type: functional; outline: as §3
MIA PaCa-2 [22] = test: Cytotoxicity against human MIAPaCa2 cells assessed as combinational index at 2.5 uM incubated for 72 hrs in presence of 25 uM 6TP by alamar blue assay; assay type: functional; outline: as §3
MIA PaCa-2 [23] = test: Cytotoxicity against human MIAPaCa2 cells assessed as cell viability at 2.5 uM incubated for 72 hrs in presence of 100 uM 6TP by alamar blue assay (reference value: 30.7 %); assay type: functional; outline: as §3
MIA PaCa-2 [24] = test: Cytotoxicity against human MIAPaCa2 cells assessed as combinational index at 5 uM incubated for 72 hrs in presence of 100 uM 6TP by alamar blue assay; assay type: functional; outline: as §3
HCT-116 [25] = test: Cytotoxicity against human HCT116 cells assessed as reduction in cell viability incubated for 72 hrs in presence of 6TP by alamar blue assay; assay type: functional, cell-based; outline: as §3
HCT-116 [26] = test: Cytotoxicity against human HCT116 cells assessed as reduction in cell viability incubated for 72 hrs in presence of paclitaxel by alamar blue assay; assay type: functional, cell-based; outline: as §4
HCT-116 [27] = test: Cytotoxicity against human HCT116 cells assessed as reduction in cell viability incubated for 72 hrs in presence of etoposide by alamar blue assay; assay type: functional, cell-based; outline: as §4
HCT-116 [28] = test: Cytotoxicity against human HCT116 cells assessed as reduction in cell viability incubated for 72 hrs in presence of doxorubicin by alamar blue assay; assay type: functional, cell-based; outline: as §4

SMILES	IC50 (A549)	IC50 (U-937 [1])	IC50 (MIA PaCa-2 [2])	IC50 (HCT-116 [3])	IC50 (REH)	IC50 (HeLa [6])	other results
COc1cc(OC)c(C(=O)CCc2ccccc2)c(OC)c1Cc1ccccc1O	> 20 µM	> 20 µM	> 20 µM	> 20 µM	> 20 µM	> 20 µM	CI (U-937 [4]): 0.22; CI (HeLa [5]): 0.11
COc1cc(OC)c(C(C)=O)c(OC)c1	9.8 µM	7.2 µM	14.3 µM	> 20 µM	> 20 µM	3.8 µM	–
COCOc1cc(OCOC)c(C(=O)/C=C/c2ccccc2)c(OCOC)c1	8.4 µM	8.1 µM	11.8 µM	> 20 µM	> 20 µM	11.5 µM	Activity (MIA PaCa-2 [7]): 19.3%; Activity (MIA PaCa-2 [8]): 15%; Activity (MIA PaCa-2 [9]): 14.2%; viability at 5 µM (MIA PaCa-2 [10]): 20%; Activity (MIA PaCa-2 [11]): 17.3%; viability at 2.5 µM (MIA PaCa-2 [12]): 21.1%; CI (MIA PaCa-2 [13]): 0.56; CI (MIA PaCa-2 [14]): 1.79; CI (MIA PaCa-2 [15]): 2.09; Activity (MIA PaCa-2 [16]): 18.4%; CI (MIA PaCa-2 [17]): 0.96; CI (MIA PaCa-2 [18]): 0.57; CI (MIA PaCa-2 [19]): 0.47; Activity (MIA PaCa-2 [20]): 16.9%; Activity (MIA PaCa-2 [21]): 17%; CI (MIA PaCa-2 [22]): 0.24; Activity (MIA PaCa-2 [23]): 17.6%; CI (MIA PaCa-2 [24]): 1.01
COc1cc(OC)c(C(=O)/C=C/c2ccccc2)c(OC)c1Cc1ccccc1O	9.3 µM	4.2 µM	4.1 µM	18.6 µM	> 20 µM	2.7 µM	Activity (HCT-116 [25]): inactive; Activity (HCT-116 [26]): inactive; Activity (HCT-116 [27]): inactive; CI (HeLa [5]): 0.12
COCOc1cc(OC)cc(OC)c1C(C)=O	16.9 µM	13.3 µM	> 20 µM	> 20 µM	> 20 µM	14 µM	–
COCOc1cc(O)c(C(C)=O)c(OCOC)c1	> 20 µM	7.4 µM	> 20 µM	> 20 µM	> 20 µM	12.2 µM	–
COCOc1cc(OC)cc(OC)c1C(=O)/C=C/c1ccccc1	3.5 µM	2.5 µM	5.6 µM	> 20 µM	19.4 µM	4.8 µM	–
CC(=O)c1c(O)cc(O)cc1O [2,4,6-TRIHYDROXYACETOPHENONE]	> 20 µM	> 20 µM	> 20 µM	> 20 µM	> 20 µM	> 20 µM	–
C=CCOc1ccccc1Cc1c(OC)cc(OC)c(C(=O)/C=C/c2ccccc2)c1OC	8.5 µM	7.5 µM	9.4 µM	> 20 µM	12.6 µM	5.8 µM	–
COCOc1cc(OCOC)c(C(C)=O)c(OCOC)c1	> 20 µM	11.7 µM	6.1 µM	> 20 µM	> 20 µM	> 20 µM	–
COc1cc(OC)c(C(=O)/C=C/c2ccccc2)c(OC)c1	4.3 µM	6.7 µM	> 20 µM	> 20 µM	> 20 µM	5.2 µM	–
COc1cc(O)c(Cc2ccccc2O)c(O)c1C(=O)CCc1ccccc1 [UVARETIN]	2.2 µM	3.6 µM	2 µM	> 20 µM	11.3 µM	3.7 µM	Activity (HCT-116 [25]): inactive; Activity (HCT-116 [28]): inactive; Activity (HCT-116 [27]): inactive
COCOc1cc(O)c(C(=O)/C=C/c2ccccc2)c(OCOC)c1	> 20 µM	> 20 µM	7.8 µM	> 20 µM	> 20 µM	16.7 µM	Activity (MIA PaCa-2 [7]): 19.9%; Activity (MIA PaCa-2 [8]): 7.2%; Activity (MIA PaCa-2 [9]): 7%; viability at 5 µM (MIA PaCa-2 [10]): 7.2%; Activity (MIA PaCa-2 [11]): 8.2%; viability at 2.5 µM (MIA PaCa-2 [12]): 6.1%; CI (MIA PaCa-2 [13]): 2.04; CI (MIA PaCa-2 [14]): 2.16; CI (MIA PaCa-2 [15]): 1.43; Activity (MIA PaCa-2 [16]): 8.1%; CI (MIA PaCa-2 [17]): 2.18; CI (MIA PaCa-2 [18]): 1.87; CI (MIA PaCa-2 [19]): 1.13; Activity (MIA PaCa-2 [20]): 9.7%; Activity (MIA PaCa-2 [21]): 13%; CI (MIA PaCa-2 [22]): 1.21; Activity (MIA PaCa-2 [23]): 15.2%; CI (MIA PaCa-2 [24]): 1.42
COc1cc(O)c(C(=O)/C=C/c2ccccc2)c(OC)c1 [FLAVOKAWAIN B]	19.7 µM	> 20 µM	18.2 µM	> 20 µM	> 20 µM	> 20 µM	–
COc1cc(OC)c(C(=O)/C=C/c2ccccc2)c(O)c1Cc1ccccc1O	5.8 µM	6.8 µM	> 20 µM	> 20 µM	9.7 µM	3.1 µM	–
COc1cc(O)c(Cc2ccccc2O)c(O)c1C(=O)/C=C/c1ccccc1	4.3 µM	2.3 µM	5.1 µM	19.5 µM	> 20 µM	4.6 µM	Activity (HCT-116 [25]): inactive; Activity (HCT-116 [28]): inactive; Activity (HCT-116 [27]): inactive
COc1cc(O)c(C(C)=O)c(OC)c1 [XANTHOXYLIN]	> 20 µM	> 20 µM	> 20 µM	> 20 µM	> 20 µM	18.7 µM	–
